Rows were chosen to be rich in hits. Some 1.5% of all compounds tested hit in one or more screens of this group.
CaV13 FRET inh – Disruptors of the CACNA1D IQ motif to Ca2+-dependent inactivation inhibitor domain association, primary screening, Förster resonance energy transfer in intact living …. HEK cells, CFP/YFP FRET ICDI-IQ, plate reader, 10 min; percent FRET-ratio fall versus neutral wells. inhibition, % at 12.3 µM. hit rate 0.098% among 340,000. AID 743397;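 active = mean replicate inhibition of at least 30% and at least 1% of replicates passing that level; inconclusive = only one of the two criteria is met; inactive = neither criterion is met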;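 note: 0% = median of the neutral control wells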
Runt-SMMHC FRET – blocks binding of human RUNX1 Runt domain to CBFb-SMMHC; Cerulean-Runt/Venus-CBFb-SMMHC FRET ratio 530/480, 1 h; hit rate 0.74% among 220,000; inhibition, % at 20 µM; Q01196+Q13951;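 active = mean inhibition across duplicate retests at 20 µM reaching about 50%, limit read from the data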;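 note: 0% = DMSO wells and 100% = wells with excess untagged CBFb-SMMHC; inhibitors lower the FRET ratio by blocking Runt binding to CBFb-SMMHC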
RanGTP-Imp inh – inhibitors of RanGTP-importin-beta interaction, primary screen, biochemical, FRET, CFP-Ran, YFP-importin-beta, homogeneous | cell-free CFP-Ran/YFP-importin-beta FRET ratio | inhibition, % (no concentration beside the values) | hit rate 1.1% among 300,000 | AID 2216;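 active = more than half of the replicate wells show a fall in the fluorescence ratio signal beyond about 16%, limit read from the data, passing the limit was not always enough; inconclusive = exactly half of the replicate wells pass the set limit; inactive = fewer than half of replicates pass the limit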;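 note: 0% = DMSO wells and 100% = Ran loaded with GDP instead of GTP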
Hck-Nef inh – human Hck-Nef kinase inhibition. P08631. Recombinant Hck-YEEI plus Nef, Z-Lyte FRET kinase assay. inhibition, % at 20 µM. hit rate 0.68% among 220,000. AID 463187;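 active = Hck-Nef kinase inhibition above about 50%, limit read from the data; inactive = inhibition below that limit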;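 note: 0% = DMSO with Hck plus Nef and 100% = Hck alone without Nef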
Target sequence (P08631 whole entry, looked up): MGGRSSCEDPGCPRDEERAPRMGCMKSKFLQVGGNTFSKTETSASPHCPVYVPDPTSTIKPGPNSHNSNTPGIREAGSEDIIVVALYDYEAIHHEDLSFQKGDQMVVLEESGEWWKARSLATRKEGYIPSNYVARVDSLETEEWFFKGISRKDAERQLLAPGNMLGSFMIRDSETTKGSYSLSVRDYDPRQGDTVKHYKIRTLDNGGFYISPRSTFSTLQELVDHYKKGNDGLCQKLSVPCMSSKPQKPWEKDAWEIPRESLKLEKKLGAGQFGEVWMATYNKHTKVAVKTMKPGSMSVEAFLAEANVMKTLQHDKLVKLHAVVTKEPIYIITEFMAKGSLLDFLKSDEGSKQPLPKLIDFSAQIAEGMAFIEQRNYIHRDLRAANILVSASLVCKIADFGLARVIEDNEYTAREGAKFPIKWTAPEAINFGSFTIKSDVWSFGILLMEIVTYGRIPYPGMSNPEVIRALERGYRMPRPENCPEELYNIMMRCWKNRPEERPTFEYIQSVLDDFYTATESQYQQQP
Runt-CBFb FRET – inhibitors of human RUNX1 Runt domain binding to CBFb. Cerulean-Runt/Venus-CBFb FRET ratio 530/480, 1 h. inhibition, % at 20 µM. hit rate 0.46% among 220,000;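 active = inhibition over about 50% at 20 µM in the single-dose screen, limit read from the data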;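 note: 0% = DMSO wells and 100% = excess unlabeled CBFb competitor control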
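test system = Cerulean-tagged RUNX1 Runt domain (FRET donor) fusion protein | reagent = Venus-CBFb binding partner, 100 nM | incubation = protein complex preformed 1 h, compound exposure 1 h, room temperature, dark | detection = FRET fluorescence | read-out basis = loss of energy transfer signal | controls = 5 µM unlabeled CBFb as full-inhibition high control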
Hck-Nef confirm – confirmation of Hck-Nef kinase inhibitors; shares compounds with Hck-Nef inh; Recombinant Hck-YEEI:Nef, Z-Lyte FRET kinase assay; calls only at 10 µM; hit rate 28% among 1,300;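 active = average inhibition of at least 50%, with Z-scores no higher than 3 in both the phospho-tyrosine peptide and fluorescence counterscreens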
* = called active by the depositor; i = inactive; ? = inconclusive; nt = no result given; + = active, no number.

SMILES	CaV13 FRET inh	Runt-SMMHC FRET	RanGTP-Imp inh	Hck-Nef inh	Runt-CBFb FRET	Hck-Nef confirm
COc1cc2ncnc(NCc3ccccc3Cl)c2cc1OC	-3	-1	12	74*	-3	nt
Brc1ccc2[nH]c3c(c2c1)CCC3	-16	2	0	4	4	nt
CN(C)C(=O)c1cc2c(c(-c3cccc(C4=CCCCC4)c3)n1)[C@@H](CCO)N(S(=O)C(C)(C)C)C2 (some centres undefined)	-10	nt	nt	nt	nt	nt
COc1ccc2c(c1)c(=O)oc1cc(O)ccc12	nt	31	3	-86	-5	nt
CC(=O)N1CCN(c2ccc(NC(=O)c3cccc([N+](=O)[O-])c3)cc2)CC1	11	nt	1	nt	nt	nt
CC1CCCN(C(=O)CN(C)S(=O)(=O)c2ccc3c(c2)c(=O)n(C)c(=O)n3C)C1 (centres undefined)	-4	nt	-1	nt	nt	nt
COc1cc(-c2cnc3c(NC=O)cc(-c4cccc(C(=O)NCCN(C)C)c4)cn23)cc(OC)c1OC	-4	nt	nt	nt	nt	nt
O=C(NNC1CC(=O)N(c2ccc3c(c2)OCCO3)C1=O)c1ccc(Cl)cc1 (centres undefined)	-6	-2	0	-5	nt	nt
COc1cc(CCN=Cc2cc(Cl)cc(Cl)c2O)c([N+](=O)[O-])cc1OC	-14	nt	nt	nt	nt	nt
COc1ccc(C(=O)Nc2ccnn2C2CCN(C(=O)C3CCOC3)CC2)cc1 (centres undefined)	nt	nt	0	nt	nt	nt
CC1(C)CC(=O)CC(=Nc2ccc(C(=O)O)cc2)C1	nt	3	45*	1	0	nt
O=C1/C(=C/C=C/c2ccco2)SC(=S)N1NS(=O)(=O)c1ccccc1	-2	6	nt	102*	33	+
CCC(=O)Nc1nn(CC(C)C)c2nc3ccc(C)cc3cc12	-16	nt	24*	nt	nt	nt
CCN(Cc1cnn(C)c1)Cc1nc(C(c2ccccc2)c2ccccc2)no1	-3	-3	5	4	-4	nt
COC(=O)c1cc(S(=O)(=O)N2CCC(c3cc(OC)ccc3OC)C2)c[nH]1 (centres undefined)	-2	nt	0	nt	nt	nt
CC(=O)N(c1ccc(Cl)cc1)c1cn(C(C)=O)c2ccccc12	3	4	?	-5	0	nt
CC(C)(C)n1nc(-c2ccc(Cl)cc2)c2c(N)ncnc21	nt	-4	?	105*	-6	+
COCCNC(=O)c1c(N)n(/N=C/c2ccc(F)cc2)c2nc3ccccc3nc12	-21	25	?	-45	-4	nt
CN(C(=O)c1sc2nc(N3CCOCC3)c3c(c2c1N)CCCC3)c1ccccc1	3	7	5	53*	15	i
CN(/N=C/c1cc(Cl)cc(Cl)c1O)C(=S)NC(C)(C)C	-1	90*	5	-92	36	nt
O=C(NCc1ccco1)c1cnn2c(C(F)(F)F)cc(-c3cccs3)nc12	-3	52*	?	1	36	nt
C/C(=N/NC(=O)c1cc2ccccc2cc1O)C1C(=O)c2ccccc2C1=O	-3	-16	-3	82*	-3	+
CCN(CC)c1ccc2c(C)c(-c3ccc(N)cc3)c(=O)oc2c1	nt	64*	136*	7	48	nt
COc1ccc(C2CC(c3ccccc3)=NN2c2ccc(C(N)=O)cc2)cc1 (centres undefined)	83*	nt	11	nt	nt	nt
Cc1cccc(C)c1NC(=O)/C(C#N)=C/c1ccc(-c2ccc(C(=O)O)cc2)o1	-8	nt	37*	nt	nt	nt
SMILES	CaV13 FRET inh	Runt-SMMHC FRET	RanGTP-Imp inh	Hck-Nef inh	Runt-CBFb FRET	Hck-Nef confirm
C=CCn1c(=O)c(C(=O)Nc2cc(C)ccn2)c(O)c2ccccc21	-20	nt	5	nt	nt	nt
CC(=O)C1=CCC(c2ccc(Cl)c(Cl)c2)N(S(=O)(=O)c2ccc(C)cc2)C1 (centres undefined)	-4	nt	nt	nt	nt	nt
CC(C)N1CCc2c(sc(NC(=O)c3ccc([N+](=O)[O-])o3)c2C(N)=O)C1	-4	nt	10	nt	nt	nt
COc1cccc(NC(=O)CCNC(=O)c2ccccc2Cl)c1	nt	1	-6	1	-2	nt
CN=c1scc(-c2ccccc2F)n1/N=C/c1ccc(O)c(O)c1O	-2	18	2	122*	44	i
Cc1ccc(Oc2ccc(-c3nc(N)nc(N)n3)cc2)cc1C	-4	-7	-2	76*	-12	i
CCCC(C(=O)NC(C)(C)CC)N(Cc1ccco1)C(=O)CNS(=O)(=O)c1ccccc1 (centres undefined)	-2	nt	-2	nt	nt	nt
CCCN1C(=O)/C(=c2\sc3nc(=O)c(Cc4ccc(C)cc4)nn3c2=O)c2ccccc21	-3	-1	3	52*	5	i
Cc1ccc2c(CN3CCN(Cc4ccccc4)CC3)cc(=O)oc2c1	-18	nt	1	nt	nt	nt
CCCOc1ccc(F)cc1-c1cc(C(=O)NCc2ccco2)[nH]n1	-8	nt	nt	nt	nt	nt
CCOC(=O)c1[nH]c2c(c1-c1ccccc1)C(=O)CC(c1ccc(OC)c(OC)c1)C2 (centres undefined)	-2	3	1	5	102*	nt
O=C(COc1coc(CN2CCN(c3ccccc3F)CC2)cc1=O)NCC1CCCO1 (centres undefined)	-7	nt	-3	nt	nt	nt
O=C(O)c1cc(S(=O)(=O)O)cc(Nc2c3ccccc3nc3ccccc23)c1O	-3	nt	102*	nt	nt	nt
Nc1ncnc2oc(-c3ccco3)c(-c3ccco3)c12	nt	1	-5	71*	17	+
COc1ccc2nc3c(cc2c1)c(NC(=O)C1CCCO1)nn3CC(C)C (centres undefined)	nt	61*	119*	59*	12	i
CN(Cc1ccco1)C(=O)CSc1nn2c(=O)c(C(C)(C)C)nnc2s1	-6	nt	nt	nt	nt	nt
Cn1cc(C(=O)Nc2ccc(F)c(Cl)c2)cn1	-5	4	-3	-2	0	nt
O=C(c1sccc1-c1ccccc1)N1CCN(S(=O)(=O)c2ccccc2F)CC1	-4	nt	4	nt	nt	nt
Cc1ccc2nc(NC(=O)c3cccc(-c4cc5ccccc5oc4=O)c3)sc2c1	-9	-2	-2	63*	-7	i
COc1cc2ccccc2cc1C(=O)Nc1nccs1	-6	nt	-1	nt	nt	nt
C=CCn1c(SCC(=O)Nc2ccc(-c3nc4ccc(C)cc4s3)cc2)nnc1-c1ccccc1	-9	2	4	78*	4	+
Cc1cc(-c2csc(NC(=O)c3ccc(=O)[nH]c3)n2)c(C)n1Cc1ccco1	-3	-8	-4	81*	20	i
Cc1ccc2nc(N3CCN(C(=O)CCCC(=O)O)CC3)nc(-c3ccccc3)c2c1	-6	nt	17*	nt	nt	nt
COC(=O)[C@@H](NC(=O)NC1CCCCC1C)C(C)C (some centres undefined)	-4	0	5	-5	0	nt
Cc1nn(CC(=O)Nc2ccc(Br)cc2F)c(=O)c2cccn12	-7	nt	1	nt	nt	nt
COc1ccc(/C=c2\s/c(=C\C(=O)C(C)(C)C)[nH]c2=O)cc1O	-11	-37	?	71*	-4	+
O=C(NCc1ccco1)c1cc2ccccc2o1	nt	2	-1	0	-3	nt

Compound activity deposited in PubChem BioAssay by several laboratories.
